TNF death inh = inhibitors of TNF-alpha triggered necroptosis, primary screen, cell-based, Jurkat FADD-/-, single concentration | Jurkat FADD-/- TNF necroptosis rescue, ATP luminescence, 24 h; 0 = TNF only, 100 = no-TNF cells | activation (protection from cell death), % at 10 µM | 220,000 tested, 0.068% active;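 active = activation, meaning protection from cell death, of at least 50% relative to plate controls; inactive = activation below 50%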;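 note: necroptosis triggered by 40 ng/mL TNF-alpha added together with compound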
Dynein cargo inh = inhibitors of GR-EGFP nuclear translocation, primary screen, dynein cargo transport inhibitor project, imaging, high-content, 3617.4 mouse cells | test concentration mostly 20 µM; stimulated with dexamethasone, 1 µM; stronger effect = lower value | z-score, hits read low | 220,000 tested, 0.47% active;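 active = plate z-score of nuclear minus cytoplasmic receptor signal below a set negative limit, without overly bright fluorescence or cell loss, cut at about -3.5 in these data, passing the limit was not always enough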;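 note: z-score of nuclear minus cytoplasmic ring GR-EGFP intensity difference per well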
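Medium: Induction medium lacking tetracycline, stripped serum | Probe or stimulus: 1.0 µM final dexamethasone stimulus | Schedule: 48 h induction, then 1 h compound, then 30 min agonist, 37 °C | Signal: Automated 10x imaging of fixed Hoechst-stained cells | Evaluation: Per-cell GR-EGFP intensity, nucleus versus surrounding cytoplasmic ring, well-averaged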
Hck Nef HTS = inhibitors of Nef-activated human Hck kinase, primary screen, biochemical, Z-Lyte FRET, 384-well, Hck-YEEI; Tyrosine-protein kinase HCK (Homo sapiens), P08631; Recombinant Hck-YEEI plus Nef, Z-Lyte FRET kinase assay; inhibition, % at 20 µM; 220,000 tested, 0.68% active;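 active = Hck-Nef kinase inhibition above about 50%, limit read from the data; inactive = inhibition below that limit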
zVAD death inh = inhibitors of zVAD-triggered necroptosis, primary screen, L929 cells. L929 zVAD necroptosis rescue, ATP luminescence, 24 h; with zVAD 60 µM. 220,000 tested, 0.38% active. viability rescue, % at 10 µM. AID 1377, 2008;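 active = activation, scaled between plate controls, above about 75%, limit read from the data; inactive = activation under that limit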
MDM2 E3 inh = MDM2-luciferase reporter signal enhancers, primary screen, MDM2 E3 ligase inhibitor project, cell-based, luminescence, 1536-well; E3 ubiquitin-protein ligase Mdm2 (Homo sapiens), Q00987; cell-based MDM2 ubiquitination luciferase reporter, 2 h; 0 = plate control, 100 = twice control, blank-subtracted; signal enhancement, % at 5 µM; 210,000 tested, 0.11% active; AID 1230, 2008;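 active = signal enhancement of 30% or more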;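 note: luminescence tracks abundance of the self-degrading MDM2-luciferase fusion protein; higher signal means inhibition of MDM2 E3 ligase activity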
Target sequence (Q00987 whole entry, looked up, the tested form may be a part): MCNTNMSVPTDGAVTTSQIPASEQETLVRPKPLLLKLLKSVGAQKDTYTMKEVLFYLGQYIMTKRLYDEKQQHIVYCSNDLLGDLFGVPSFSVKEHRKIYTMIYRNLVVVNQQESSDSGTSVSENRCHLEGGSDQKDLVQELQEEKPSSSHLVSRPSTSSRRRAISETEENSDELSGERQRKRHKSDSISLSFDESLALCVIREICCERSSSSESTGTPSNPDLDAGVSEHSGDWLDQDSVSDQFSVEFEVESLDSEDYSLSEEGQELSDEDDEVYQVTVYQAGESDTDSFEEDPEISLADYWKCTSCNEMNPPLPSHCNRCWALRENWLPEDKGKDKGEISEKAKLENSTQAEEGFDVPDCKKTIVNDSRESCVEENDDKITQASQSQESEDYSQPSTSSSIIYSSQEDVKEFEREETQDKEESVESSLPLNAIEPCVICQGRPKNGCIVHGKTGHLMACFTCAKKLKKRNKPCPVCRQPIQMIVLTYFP
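Test system: mammalian cells stably expressing self-ubiquitinating, self-degrading MDM2 E3–luciferase fusion; Amount: 2000 cells in each well; Medium: DMEM; Schedule: 4 h settle plus 2 h compound, 37 °C; Technique: SteadyLite luciferase luminescence after 15 min room-temperature reagent incubation; Benchmarks: plate control and blank wells.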
Autophagy mod = autophagy modulators in MEF cells, primary screen, imaging, high-content, MEF GFP-LC3; MEF GFP-LC3 puncta imaging; test concentration mostly 10 µM; calls only at 10 µM (by protocol); 190,000 tested, 0.98% active;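 active = percentage of spot-positive cells more than 3 SD above its plate mean, without a fluorescence outlier flag or 80% toxicity; inconclusive = no clear call, values can overlap the other calls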
Dynein confirm = dynein cargo transport inhibitors, GR-EGFP translocation, confirmation, imaging, high-content imaging, GR-EGFP cells; 3617.4 GR-EGFP nuclear translocation imaging, dexamethasone-induced; 1,000 tested, 69% active; calls only at 20 µM; shares compounds with Dynein cargo inh;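 active = inhibition of receptor movement into the nucleus at or above a set limit in both runs, with normal cell brightness and cell count; inconclusive = limit reached in only one run, brightness and count normal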;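 note: dexamethasone at 1 µM final in well for 30 min; nuclear minus cytoplasmic GR-EGFP mean intensity difference in channel 2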
A number is an active result; 0 = inactive; ? = inconclusive; - = no result given; + = active, no number. This is a sample that favours compounds with a hit; in the whole collection about 2.4% have one here.

SMILES | TNF death inh | Dynein cargo inh | Hck Nef HTS | zVAD death inh | MDM2 E3 inh | Autophagy mod | Dynein confirm
N=c1n(Cc2ccccc2)c2ccccc2n1CC(O)COc1ccc(Cl)cc1Cl (configuration not stated) | 0 | -3.8 | 0 | 0 | 0 | 0 | 0
COc1ccc(CCNC(=O)C(=O)Nc2nccs2)cc1OC | 0 | 0 | 0 | 0 | 0 | 0 | -
CC(=O)Nc1nc2ccccc2n1CCN1CCOCC1 | 0 | 0 | 0 | 0 | 0 | 0 | -
Cc1ccc(NC(=O)CCl)cc1S(=O)(=O)N1CCCCCC1 | 0 | -4.1 | 0 | 0 | 0 | + | +
O=C(Nc1ccc(Cl)cc1)/C(=C/c1cccc(O)c1)c1nc2ccccc2s1 | 0 | -6 | 0 | 0 | 0 | + | +
CC(OCC(O)CN(C)CCOc1ccccc1)c1ccc(Cl)cc1 (configuration not stated) | 0 | 0 | 0 | 0 | 0 | 0 | -
Cc1cc(Sc2ncnc(N)c2[N+](=O)[O-])ncn1 | 0 | -5.7 | 0 | 0 | 0 | 0 | +
CC(=O)Nc1ccc(NC(=O)c2cccc(-c3cc4ccccc4oc3=O)c2)cc1 | 0 | 0 | 0 | 0 | 0 | 0 | -
CC(C)(C)C(=O)O/N=C(\N)Cc1ccc(-c2csnn2)cc1 | 0 | 0 | 0 | 0 | 0 | - | -
O=C(COC(=O)c1ccc2ccccc2n1)NCc1ccccc1 | 0 | 0 | 0 | 0 | 0 | 0 | -
CCOc1cc(C=O)cc(Br)c1OCC(=O)NCCc1ccccc1 | 0 | 0 | 0 | 0 | 0 | 0 | -
COc1ccc(/C(C)=N/N=C2/NC(=O)CC(C(=O)O)S2)cc1F (configuration not stated) | 0 | 0 | 0 | 0 | - | - | -
Cc1cccc(-n2c3nc(=O)[nH]c(=O)c-3cc3c(C)nn(-c4ccccc4)c32)c1C | 0 | 0 | 0 | 0 | 0 | 0 | -
Cc1ccc(-n2cc(CN(C)CCc3cn[nH]c3)c(-c3cccc(C)c3)n2)cc1 | 0 | 0 | 0 | 0 | 0 | 0 | -
CCN(CC)S(=O)(=O)c1cc(NC(=O)Cn2ncc(Cl)c(Cl)c2=O)ccc1C | 0 | -4.5 | 74 | 0 | 0 | - | +
CCC(=O)Nc1ccc(C(=O)Cn2ncc(Cl)c(Cl)c2=O)cc1 | 0 | -4.4 | 0 | 0 | 0 | - | +
Fc1ccccc1COc1ccc(/C=N/NC(=S)NCc2ccccc2)cc1 | 0 | 0 | 0 | 0 | 0 | 0 | -
COc1cc(/C=C(/C#N)c2ccc(F)cc2)ccc1Oc1ccc([N+](=O)[O-])cn1 | 0 | 0 | 0 | 0 | - | 0 | -
CCn1cc(/C=N/NC(=O)COc2cccc3cccnc23)c2ccccc21 | 0 | 0 | 0 | 0 | 0 | 0 | -
O=C(NCCCN1CCCCCC1)c1ccc2c(Cl)c3c(nc2c1)CCCC3 | 0 | -3.7 | 0 | 0 | 0 | 0 | +
CCOC(=S)SCC(=O)Nc1nc(C)c(C)s1 | 0 | -3.9 | 0 | 0 | - | - | +
CC(=O)OCCCNc1cc(SCc2ccco2)c2nonc2c1[N+](=O)[O-] | 0 | -5.5 | 0 | 0 | 0 | 0 | +
CC(=O)c1ccc(Sc2nnnn2-c2ccccc2)c([N+](=O)[O-])c1 | 0 | -4.3 | 0 | 0 | 0 | 0 | 0
CCN(CC)C(=O)CNc1ccc(C(F)(F)F)cc1[N+](=O)[O-] | 0 | 0 | 0 | 0 | 0 | 0 | -
CC1CCN(CCCNC(=O)c2ccc3c(Cl)c4c(nc3c2)CCCC4)CC1 | 0 | -5 | 0 | 0 | - | - | +
SMILES | TNF death inh | Dynein cargo inh | Hck Nef HTS | zVAD death inh | MDM2 E3 inh | Autophagy mod | Dynein confirm
CCCc1nn(C)c(C(=O)Nc2ccc(CC)cc2)c1Cl | 0 | 0 | 0 | 0 | 0 | 0 | -
Nn1c(SCC(=O)Nc2ccc(S(=O)(=O)N3CCCC3)cc2)nnc1C(F)(F)F | 0 | 0 | 0 | 0 | 0 | 0 | -
Cc1cc(C)n2nc3nc4c(cc3c2n1)CCCC4 | 0 | 0 | 0 | 0 | 0 | 0 | -
O=C(CCS(=O)(=O)Cc1ccccc1)NCCc1ccccc1 | 0 | 0 | 0 | 0 | 0 | 0 | -
CCOC(=O)N1C/C(=C\c2ccccc2)C(=O)/C(=C/c2ccccc2)C1 | 0 | -4.9 | 0 | 0 | 46 | - | +
COc1ccc(CN(C)C(=O)CCl)cc1 | 0 | -4.4 | 0 | 0 | 0 | 0 | +
Cc1ccc(S(=O)(=O)/N=C(\CCl)N2CCOCC2)cc1 | 0 | -3.8 | 0 | - | 0 | 0 | +
O=C(c1cn(-c2ccccc2)nc1-c1cccs1)N1CCN(c2ccccc2)CC1 | 0 | 0 | 0 | 0 | 0 | 0 | -
Cc1ccc(-n2c(-c3ccncc3)n[nH]c2=S)c(C)c1 | 0 | 0 | 0 | 0 | 0 | 0 | -
CN(Cc1ccc(Cl)s1)C(=O)CCl | 0 | -5.7 | 0 | 0 | 0 | 0 | +
CCCCc1cc(=O)oc2cc(OCc3nn[nH]n3)c(Cl)cc12 | 0 | 0 | 0 | 0 | 0 | 0 | -
Cc1ccc(NS(=O)(=O)c2ccccc2Cl)c2c1CC(C)(C)O2 | 0 | 0 | 0 | 0 | - | 0 | -
CN1CCN(S(=O)(=O)c2ccc(Sc3nnnn3-c3ccccc3)c([N+](=O)[O-])c2)CC1 | 0 | -3.5 | 0 | - | 0 | 0 | +
Cc1ccc(C(=O)NCC(=O)OC(C)C(=O)Nc2ccc(N(C)C)cc2)cc1C (configuration not stated) | 0 | 0 | 0 | 0 | 0 | 0 | -
Cc1cc(Sc2nc(N)ncc2[N+](=O)[O-])ncn1 | 0 | -5 | 0 | 0 | 0 | 0 | +
COC(=O)c1ccc(OCCCCN2CC(C)OC(C)C2)cc1 (configuration not stated) | 0 | 0 | 0 | 0 | 0 | 0 | -
O=C(CNCc1ccco1)Nc1cccc(S(=O)(=O)N2CCCCC2)c1 | 0 | 0 | 0 | 0 | 0 | - | -
COCCNCC(=O)Nc1ccc(C)c(S(=O)(=O)N2CCCCC2)c1 | 0 | 0 | 0 | 0 | 0 | 0 | -
Cc1cccc(NC(=O)CCC(=O)OCC(=O)c2ccc(Oc3ccc([N+](=O)[O-])cc3)cc2)c1 | 0 | -4.4 | 0 | 0 | - | 0 | ?
CN(Cc1ccc(Cl)cc1)C(=O)CCl | 0 | -6.2 | 0 | 0 | 0 | 0 | +
CS(=O)(=O)c1sc(C#N)c2c1C(=O)CC(c1ccccc1)C2 (configuration not stated) | 0 | -3.8 | 0 | 0 | 0 | - | ?
O=C(C(c1ccccc1)c1ccccc1)N1CC[C@@]2(O)CCCC[C@H]2C1 | 0 | 0 | 0 | 0 | 0 | - | -
CCc1ccccc1NC(=O)CN(C)C(=O)Cn1ncc(Cl)c(Cl)c1=O | 0 | -3.7 | 0 | 0 | 0 | 0 | +

Screening data from PubChem.
